Shown are actives, neighbours in structure and some others; about 1.4% of the full set was active somewhere.
CXCR6 block – blocks human CXCR6 beta-arrestin recruitment. O00574. CHO-K1 PathHunter CXCR6 beta-arrestin, luminescence. inhibition, % at 20 µM. 360,000 tested, 0.36% active. AID 602244; in the data active means inhibition above about 34%, passing the limit was not always enough;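 further: antagonist mode with CXCL16 agonist at 10 nM final; 0% = 10 nM CXCL16 with DMSO and 100% = unstimulated wells without agonist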
APJ agonist – agonists of human APJ apelin receptor; P35414; CHO-K1 APJ PathHunter beta-arrestin, luminescence; 0% DMSO wells, 100% apelin; activation, % at 20 µM; 330,000 tested, 0.11% active;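 active means activation more than six SD over the plate average, tested at 20 µM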;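 further: 0% = DMSO alone and 100% = apelin-13 at 10 nM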
Target sequence (P35414 whole entry, looked up): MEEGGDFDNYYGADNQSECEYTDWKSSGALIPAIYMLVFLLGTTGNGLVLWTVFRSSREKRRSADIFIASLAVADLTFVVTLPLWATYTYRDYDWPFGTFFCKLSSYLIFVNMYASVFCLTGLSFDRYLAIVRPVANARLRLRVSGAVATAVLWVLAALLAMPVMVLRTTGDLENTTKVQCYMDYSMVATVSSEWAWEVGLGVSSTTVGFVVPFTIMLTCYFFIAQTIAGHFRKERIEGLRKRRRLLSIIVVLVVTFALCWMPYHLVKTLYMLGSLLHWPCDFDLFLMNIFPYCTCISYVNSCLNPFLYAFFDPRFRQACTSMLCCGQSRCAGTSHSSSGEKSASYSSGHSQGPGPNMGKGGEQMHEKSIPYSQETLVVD
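Test system – PathHunter CHO-K1 APJ (AGTRL-1) beta-arrestin reporter cells · Input – 1000 cells/well · Compound – single test compound dose, 20 µM final, 1% DMSO · Times – compound stimulation 90 min at 25 °C, detection 60 min · Technique – beta-gal luminescence · Read-out basis – APJ–arrestin association signal · Control set – negative DMSO alone, positive Apelin-13 at 10 nM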
CCR6 antagonist – CCR6 (human) receptor antagonism. P51684. CHO-K1 CCR6 PathHunter beta-arrestin, luminescence, CCL20-stimulated. inhibition, % at 20 µM. 340,000 tested, 0.49% active. AID 493098;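 active means compounds whose inhibition of the agonist-driven luminescence signal at 20 µM reaches about 50%, limit read from the data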;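 further: cells stimulated with CCL20 at 14 nM final; plate controls were DMSO with CCL20 for no effect and DMSO without agonist for full effect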
A3G deaminase – APOBEC3G (human) deaminase inhibition | Q9HC16 | recombinant A3G, ssDNA deamination FAM/TAMRA fluorescence | inhibition, % at 20 µM | 330,000 tested, 0.28% active | AID 493012;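 active means inhibition of at least 40% at 20 µM, with no more than 30% in the related APOBEC3A deaminase screen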;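 further: plate controls were DMSO wells with A3G for no effect and wells lacking A3G enzyme for full effect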
A3A deaminase – inhibitors of human APOBEC3A DNA deaminase. 330,000 tested, 0.41% active. recombinant A3A, FAM/TAMRA ssDNA deamination fluorescence. inhibition, % at 20 µM. P31941;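 active means at least 40% inhibition at 20 µM here, with at most 30% in a related deaminase screen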;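 further: plate controls were A3A with DMSO for no effect and wells lacking A3A enzyme for full effect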
Target sequence (P31941 whole entry, looked up): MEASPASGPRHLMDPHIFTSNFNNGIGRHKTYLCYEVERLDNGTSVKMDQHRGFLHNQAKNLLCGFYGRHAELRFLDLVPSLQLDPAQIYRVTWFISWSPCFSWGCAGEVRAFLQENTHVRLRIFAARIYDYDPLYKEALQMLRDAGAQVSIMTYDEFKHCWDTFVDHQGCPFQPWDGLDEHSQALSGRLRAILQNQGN
APJ antagonist – APJ receptor antagonism; P35414; CHO-K1 APJ beta-arrestin complementation, luminescence; inhibition, % at 20 µM; 330,000 tested, 0.32% active;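 active means inhibition above about 40% at 20 µM, limit read from the data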;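 further: cells challenged with 10 nM apelin-13 agonist together with compound; plate controls were apelin-13 plus DMSO wells for no effect and DMSO wells lacking apelin-13 for full effect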
APOBEC3A confirm – confirmation of human APOBEC3A DNA deaminase inhibitors | shares compounds with A3A deaminase | recombinant A3A, ssDNA deaminase UDG fluorescence assay | 1,400 tested, 63% active | inhibition, % at 20 µM;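 active means inhibition reaching a set limit, 80% of the first screen's cutoff, at 20 µM in any replicate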;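 further: plate controls were DMSO wells with A3A for no effect and wells lacking A3A enzyme for full effect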
UDG A3A counter – counter-screen for APOBEC3A inhibitors: UDG; shares compounds with A3A deaminase; UDG counterscreen, FAM/TAMRA uracil oligo fluorescence; inhibition, % at 20 µM; 1,000 tested, under 10 active; call rule not given here
Numbers without * were called inactive; · = no result given.

SMILES	CXCR6 block	APJ agonist	CCR6 antagonist	A3G deaminase	A3A deaminase	APJ antagonist	APOBEC3A confirm	others
Nc1ccn(C2OC(COP(=O)(O)O)C(O)C2O)c(=O)n1 (stereo unspecified)	4	·	7	·	·	·	·
Cc1ccc(S(=O)(=O)N2CCOCC2)cc1NC(=O)CSc1ccc(Cl)cc1	-4	-3	8	-8	-2	15	·
CC(C)[C@H](Nc1ccc(C(F)(F)F)cc1[N+](=O)[O-])C(=O)O	9	-7	10	-2	2	0	·
Cc1cc(C)cc(OCC(=O)N2N=C(C(F)(F)F)CC2(O)C(C)(C)C)c1 (stereo unspecified)	-4	2	2	19	56*	11	48*	UDG A3A counter=-1
CN(C)c1ccc(N=Nc2ccc(C(=O)O)cc2)cc1	27	-5	27	25	64*	18	54*	UDG A3A counter=1
CC(C)OC(=O)N(C)C[C@@H]1OCc2cn(nn2)CCCC(=O)N([C@@H](C)CO)C[C@H]1C	-3	·	·	·	·	·	·
CN1CCCN(S(=O)(=O)c2ccccc2)CC1	1	-3	10	17	67*	-12	61*	UDG A3A counter=-2
CC(Sc1nnnn1C)C(=O)Nc1ccc(Oc2ccccc2)cc1 (stereo unspecified)	2	2	14	2	3	9	·
Nc1cc2c(cc1Cl)-c1ccc([N+](=O)[O-])cc1C2=NO	14	·	26	·	·	·	·
CCCC[n+]1ccn(-c2nc3c([N+](=O)[O-])cccc3n2C)c1	13	6	7	17	68*	13	78*
Cc1cc(C)cc(NC(=S)Nc2cccc3cnccc23)c1	-9	4	-6	10	0	-66	·
Cc1cc(N/N=C/c2ccc(O)cc2)nc(NS(=O)(=O)c2ccccc2)n1	-8	1	11	16	49*	-10	39*	UDG A3A counter=-3
O=C1C2C(C(=O)N1/N=C/c1cccc([N+](=O)[O-])c1)C1C=CC2C12CC2 (stereo unspecified)	-3	-4	3	-1	2	-13	·
COC/C=C/C1=CC2=CC(=O)C(C)(OC(=O)c3ccco3)C(=O)C2=CO1 (stereo unspecified)	·	5	·	26	58*	-12	60*
O=C(CCNC(=O)c1ccc(Br)cc1)Nc1nccs1	-1	-1	-6	-6	-6	-6	·
C[C@@]12C(=O)Nc3cc(Cl)ccc3C(=O)N1[C@H]1c3cc(Br)ccc3OC[C@@H]1[C@@H]2c1ccccc1	-4	-1	15	-8	1	-69	·
Cc1cccc(NC(=O)/C(C#N)=C\c2cn(CC(=O)O)c3ccccc23)c1	-2	-4	4	26	53*	16	17
c1ccc(COc2ncnc3c2ncn3CCCNC2CCN(Cc3ccccc3)CC2)cc1	10	·	·	·	·	·	·
S=c1[nH]nc(C2CCCCC2)n1/N=C/c1ccccc1	5	-4	12	11	1	13	·
CCOc1ccc(CCNC(=O)CS(=O)Cc2nc(-c3ccc(OC)cc3)oc2C)cc1OCC (stereo unspecified)	5	0	-4	11	1	4	·
CCC(=O)Nc1cccc(-c2nnc(SCC(=O)NCc3ccco3)n2C)c1	5	-3	14	21	46*	11	68*	UDG A3A counter=3
Cn1c(CNC(=O)c2ccc3c(c2)OCO3)nnc1SCC(=O)Nc1ccc(F)cc1	0	0	-8	-13	-4	14	·
Nc1nc(COC(=O)c2ccc3c(c2)OCCO3)nc(Nc2ccccc2)n1	-3	1	-1	-10	0	6	·
NC(=O)c1ccccc1OCC(=O)c1ccc(Cl)cc1	4	-2	-6	0	0	-5	·
CN1CCN(S(=O)(=O)c2cccc(C(=O)N(C)CC(=O)Nc3ccc(F)c(F)c3F)c2)CC1	-6	-6	1	22	57*	0	66*	UDG A3A counter=-2
SMILES	CXCR6 block	APJ agonist	CCR6 antagonist	A3G deaminase	A3A deaminase	APJ antagonist	APOBEC3A confirm	others
CC(C)CN(C(=O)COC(=O)c1cc2c(s1)CCC2)C1CCS(=O)(=O)C1 (stereo unspecified)	5	-3	10	18	45*	12	44*
CC[N+](CC)(CC)CCOc1ccc(/C=C/c2ccccc2)cc1	7	-2	11	11	49*	11	76*	UDG A3A counter=-2
O=C(/C=C/c1ccco1)N1CCN(S(=O)(=O)c2ccccc2)CC1	6	-3	3	14	41*	-6	29
CN(C)c1ccc(O)c2c1CC1CC3[C@@H](N(C)C)C(=O)C(C(N)=O)C(=O)[C@]3(O)C(=O)C1C2=O (stereo partly specified)	-17	0	10	12	54*	2	30*	UDG A3A counter=-2
CCCC(=O)N1c2ccccc2C(=C2SC(C(=O)OC)=C(C(=O)OC)S2)C(=S)C1(C)C	23	-6	·	-1	1	10	·
O=C(CN(c1ccccn1)S(=O)(=O)c1ccccc1)N/N=C/c1cccc([N+](=O)[O-])c1	-7	-1	11	4	44*	14	15
Clc1nssc1=Nc1ccc(Br)cc1	1	·	15	·	·	·	·
C=CC[C@@H](CC(=O)N(CCO)Cc1ccccc1)C(=O)NC[C@@H](OC(=O)[C@@H](CC=C)Cc1ccc(F)cc1)c1ccccc1	23	-4	14	-2	0	-3	·
CCOc1ccc(N2CC(C(=O)Nc3cccc(S(=O)(=O)N4CCCCC4)c3)CC2=O)cc1 (stereo unspecified)	-5	-1	-16	-4	-2	-8	·
COc1cccc(CN(C(=O)c2ccco2)C2CCS(=O)(=O)C2)c1 (stereo unspecified)	-2	-3	7	-8	-8	-14	·
CC(=O)Nc1ccc(S(=O)(=O)/N=C2/NC(=O)/C(=C\c3ccco3)S2)cc1	2	-2	3	14	60*	-1	32*	UDG A3A counter=-5
CC[N+](C)(CC)CC(=O)OCC1C(C)C=C(C)CC1C (stereo unspecified)	-6	2	-1	22	73*	15	82*	UDG A3A counter=3
O=C(CCNC(=O)c1ccc([N+](=O)[O-])cc1)Nc1nccs1	-1	-4	-10	13	47*	-30	2
COC(=O)C1=C(C)N(Cc2ccccc2)C(=NCC(C)C)N[C@H]1c1cccc(C(F)(F)F)c1	-8	-2	10	16	48*	34	75*	UDG A3A counter=3
